Laboratory results as given in ChEMBL document CHEMBL1121816, “Adrenoceptor blocking agents. Compounds related to metoprolol” (1981).

Columns and labels:
[1] = target: Beta-1 adrenergic receptor (Homo sapiens) (UniProt P08588); assay: Intrinsic activity of compound against beta-1-adrenergic receptor given as percent of maximal heart rate by iv injection of supramaximal doses of isoprenaline (IPR); type: functional, organism-based; conditions: Felis catus
Felis catus = species on record: Felis catus; assay: Antagonistic effect of compound on peripheral vascular resistance was measured as KB in cats; type: functional
In short: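 Reserpinized (5 mg/kg, 18 h prior), pentobarbital-anesthetized, vagotomized, ventilated cats. One hind leg perfused with the animal's own blood via the femoral artery at a constant flow above 10 mL/min; resistance read as perfusion pressure. Compound infused iv for 10 min in five stepwise concentrations, each followed by ia isoprenaline at about 80%-maximal dose. KB assumes competitive antagonism.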

[2] = target: Beta-1 adrenergic receptor (Homo sapiens) (UniProt P08588); assay: Agonistic effect of compound against beta-1-adrenergic receptor given as geometric mean (KA) of effect on heart rate; type: functional; conditions: Felis catus
In short: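 Cats of either sex (2.6–3.2 kg), starved 24 h, given reserpine 5 mg/kg 18 h before; pentobarbital 30 mg/kg ip, then 0.1 mg/min/kg infusion; ventilated, bilaterally vagotomized. Heart rate triggered from carotid pressure. Compound infused iv for 10 min at 1.0 mL/min in five rising concentrations. KA taken as the dose giving a semimaximal heart-rate increase.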

Chain of Beta-1 adrenergic receptor (Homo sapiens) (P08588 whole entry, looked up, the tested form may be a part): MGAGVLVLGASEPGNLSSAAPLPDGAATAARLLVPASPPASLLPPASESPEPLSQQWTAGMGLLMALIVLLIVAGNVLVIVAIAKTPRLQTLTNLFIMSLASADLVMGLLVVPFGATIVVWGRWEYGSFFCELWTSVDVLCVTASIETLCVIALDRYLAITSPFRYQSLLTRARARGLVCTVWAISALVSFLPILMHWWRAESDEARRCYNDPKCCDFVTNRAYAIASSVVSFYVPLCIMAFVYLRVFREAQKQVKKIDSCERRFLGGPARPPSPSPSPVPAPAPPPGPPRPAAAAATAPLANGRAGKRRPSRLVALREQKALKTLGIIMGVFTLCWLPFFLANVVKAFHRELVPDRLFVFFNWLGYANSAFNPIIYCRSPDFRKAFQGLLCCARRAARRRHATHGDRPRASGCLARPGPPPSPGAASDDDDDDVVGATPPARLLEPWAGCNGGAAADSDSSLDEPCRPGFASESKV

Structure (SMILES)	Intrinsic activity [1] [%]	KB (Felis catus) [µM/kg]	KA [2] [µM/kg]
COc1ccc(CCC(O)CNC(C)C)cc1.Cl (stereo unspecified)	4.5	30.8	–
COCCc1ccc(OCC(O)CNC(C)C)cc1.Cl (stereo unspecified)	–	0.87	–
COc1ccc(OCC(O)CNC(C)C)cc1.Cl (stereo unspecified)	81.2	3.42	0.119
Cc1ccc(OCCC(O)CNC(C)C)cc1.Cl (stereo unspecified)	–	1.82	–
COCc1ccc(CC(O)CNC(C)C)cc1.Cl (stereo unspecified)	–	6.1	–
COCCc1ccc(C(O)CNC(C)C)cc1.Cl (stereo unspecified)	22.5	23.6	0.536
